The source made the active and inactive calls. No cut-off for these calls is given here.
Columns and labels:
[1] = test system: SK-MEL-1; test: Cytotoxicity against human SK-MEL-1 cells assessed as reduction in cell viability after 72 hrs by MTT assay; assay type: functional, cell-based; settings: SK-MEL-1, 72 h
How it was run: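 1×10^4 exponentially growing cells were seeded with a range of compound concentrations for 72 h. MTT (0.5 mg/mL) was added for 4 h at 37 °C, and formazan was dissolved in 10% SDS/0.05 M HCl overnight at room temperature in the dark. A570 was read. IC50 was found by nonlinear regression for each experiment, with at least three independent experiments in triplicate.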

[2] = test system: SK-MEL-1; test: Cell cycle arrest in human SK-MEL-1 cells assessed as accumulation at sub-G1 phase at 3 uM after 24 hrs by propidium iodide staining-based flow cytometry (reference value: 4.5+/-1.6%); assay type: functional
[3] = test system: SK-MEL-1; test: Cell cycle arrest in human SK-MEL-1 cells assessed as accumulation at sub-G1 phase at 10 uM after 24 hrs by propidium iodide staining-based flow cytometry (reference value: 4.5+/-1.6%); assay type: functional
[4] = test system: SK-MEL-1; test: Cell cycle arrest in human SK-MEL-1 cells assessed as accumulation at sub-G1 phase at 30 uM after 24 hrs by propidium iodide staining-based flow cytometry (reference value: 4.5+/-1.6%); assay type: functional
[5] = test system: SK-MEL-1; test: Cell cycle arrest in human SK-MEL-1 cells assessed as accumulation at G1 phase at 3 uM after 24 hrs by propidium iodide staining-based flow cytometry (reference value: 61.5+/-1.7%); assay type: functional
[6] = test system: SK-MEL-1; test: Cell cycle arrest in human SK-MEL-1 cells assessed as accumulation at G1 phase at 10 uM after 24 hrs by propidium iodide staining-based flow cytometry (reference value: 61.5+/-1.7%); assay type: functional
[7] = test system: SK-MEL-1; test: Cell cycle arrest in human SK-MEL-1 cells assessed as accumulation at G1 phase at 30 uM after 24 hrs by propidium iodide staining-based flow cytometry (reference value: 61.5+/-1.7%); assay type: functional
[8] = test system: SK-MEL-1; test: Cell cycle arrest in human SK-MEL-1 cells assessed as accumulation at S phase at 3 uM after 24 hrs by propidium iodide staining-based flow cytometry (reference value: 17.7+/-0.4%); assay type: functional
[9] = test system: SK-MEL-1; test: Cell cycle arrest in human SK-MEL-1 cells assessed as accumulation at S phase at 10 uM after 24 hrs by propidium iodide staining-based flow cytometry (reference value: 17.7+/-0.4%); assay type: functional
[10] = test system: SK-MEL-1; test: Cell cycle arrest in human SK-MEL-1 cells assessed as accumulation at S phase at 30 uM after 24 hrs by propidium iodide staining-based flow cytometry (reference value: 17.7+/-0.4%); assay type: functional
[11] = test system: SK-MEL-1; test: Cell cycle arrest in human SK-MEL-1 cells assessed as accumulation at G2/M phase at 3 uM after 24 hrs by propidium iodide staining-based flow cytometry (reference value: 16.1+/-0.2%); assay type: functional
[12] = test system: SK-MEL-1; test: Cell cycle arrest in human SK-MEL-1 cells assessed as accumulation at G2/M phase at 10 uM after 24 hrs by propidium iodide staining-based flow cytometry (reference value: 16.1+/-0.2%); assay type: functional
[13] = test system: SK-MEL-1; test: Cell cycle arrest in human SK-MEL-1 cells assessed as accumulation at G2/M phase at 30 uM after 24 hrs by propidium iodide staining-based flow cytometry (reference value: 16.1+/-0.2%); assay type: functional
[14] = test system: SK-MEL-1; test: Induction of apoptosis in human SK-MEL-1 cells assessed as condensation of cell nuclei and chromatins at 30 uM after 24 hrs by bisbenzimide trihydrochloride staining-based fluorescent microscopic analysis; assay type: functional
How it was run: (§1)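 Cells were treated with 30 µM for 24 h, then stained with bisbenzimide trihydrochloride. Nuclear chromatin condensation and fragmentation were viewed by fluorescence microscopy.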

[15] = test system: SK-MEL-1; test: Induction of apoptosis in human SK-MEL-1 cells assessed as chromatin fragmentation at 30 uM after 24 hrs by bisbenzimide trihydrochloride staining-based fluorescent microscopic analysis; assay type: functional, cell-based; how it was run: as §1
[16] = test system: SK-MEL-1; test: Induction of apoptosis in human SK-MEL-1 cells assessed as increase in caspase-3/7 activity by measuring DEVD-pNA substrate cleavage up to 30 uM after 24 hrs by Bradford dye binding assay; assay type: functional, cell-based
How it was run: (§2)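 After treatment, cells were lysed in 50 mM HEPES pH 7.4, 1 mM DTT, 0.1 mM EDTA, 0.1% CHAPS. Protein was quantified by Bradford and equal amounts were used. DEVD-pNA (caspase-3/7), IETD-pNA (caspase-8) or LEHD-pNA (caspase-9) cleavage was read as net A405 increase at 37 °C. Results are fold increase over control, means ± SE of three experiments in triplicate.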

[17] = test system: SK-MEL-1; test: Induction of apoptosis in human SK-MEL-1 cells assessed as increase in caspase-3/7 activity by measuring DEVD-pNA substrate cleavage at 3 uM after 24 hrs by Bradford dye binding assay; assay type: functional, cell-based; how it was run: as §2
[18] = test system: SK-MEL-1; test: Induction of apoptosis in human SK-MEL-1 cells assessed as increase in caspase-8 activity by measuring IETD-pNA substrate cleavage up to 30 uM after 24 hrs by Bradford dye binding assay; assay type: functional, cell-based; how it was run: as §2
[19] = test system: SK-MEL-1; test: Induction of apoptosis in human SK-MEL-1 cells assessed as increase in caspase-8 activity by measuring IETD-pNA substrate cleavage at 3 uM after 24 hrs by Bradford dye binding assay; assay type: functional, cell-based; how it was run: as §2
[20] = test system: SK-MEL-1; test: Induction of apoptosis in human SK-MEL-1 cells assessed as increase in caspase-9 activity by measuring LEHD-pNA substrate cleavage up to 30 uM after 24 hrs by Bradford dye binding assay; assay type: functional, cell-based; how it was run: as §2
[21] = test system: SK-MEL-1; test: Induction of apoptosis in human SK-MEL-1 cells assessed as increase in caspase-9 activity by measuring LEHD-pNA substrate cleavage at 3 uM after 24 hrs by Bradford dye binding assay; assay type: functional, cell-based; how it was run: as §2
[22] = test system: SK-MEL-1; test: Induction of apoptosis in human SK-MEL-1 cells assessed as cleavage of main executioner caspase up to 30 uM after 24 hrs by Western blot method; assay type: functional, cell-based
How it was run: (§3)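 Cells were treated with increasing concentrations for 24 h and washed in PBS. Whole-cell lysates were used for pro-caspase-3. For cytochrome c, a cytosolic fraction was prepared: cells swelled in hypotonic HEPES buffer with 250 mM sucrose, were lysed through a 22-gauge needle, and spun at 1000×g then 105000×g (45 min, 4 °C). Both were probed by immunoblotting.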

[23] = test system: SK-MEL-1; test: Induction of apoptosis in human SK-MEL-1 cells assessed as increase in […] cytochrome c level by Western blot analysis; assay type: functional, cell-based; how it was run: as §3
[24] = species: Bos taurus; test: Inhibition of bovine tubulin polymerization measured at every 30 secs intervals for 50 mins in presence of GTP
How it was run: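 Purified bovine tubulin without MAPs was incubated in 80 mM PIPES pH 7.0 with 1 mM GTP, 1 mM EGTA, 1 mM MgCl2 and 10% glycerol at 37 °C, across several compound concentrations. A340 was recorded every 30 s for 50 min. Taxol (10 µM) and colchicine (5 µM) served as promotion and inhibition controls.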

[25] = test system: SK-MEL-1; test: Cytotoxicity against human SK-MEL-1 cells assessed as formation of unhealthy cells after 24 hrs by inverted phase contrast microscopic analysis; assay type: functional, cell-based
How it was run: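 Cells were grown in RPMI 1640 with 10% heat-inactivated FBS, 2 mM L-glutamine and penicillin/streptomycin (37 °C, 5% CO2). They were incubated with vehicle or increasing concentrations for 24 h, then imaged under an inverted phase-contrast microscope.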

How did the IC50 [1] turn out when COc1ccc2c(=O)c(OC)c(-c3ccc(O)cc3)oc2c1 was run?
Its IC50 is greater than 100 µM.

O=c1c(O)c(-c2ccc(O)cc2)oc2ccccc12 was tested. Which IC50 [1] did it give?
Its IC50 is greater than 100 µM.

O=c1c(O)c(-c2ccccc2O)oc2ccccc12 was tested. Which IC50 [1] did it give?
The IC50 was greater than 100 µM.

With COc1ccc2c(=O)c(OC)c(-c3ccc(OC)c(O)c3)oc2c1 as the compound, how does the IC50 [1] read?
The IC50 was 26.2 µM.

Which IC50 [1] does the source give for COc1ccc2c(=O)c(O)c(-c3ccccc3O)oc2c1 here?
Its IC50 is greater than 100 µM.

Which IC50 [1] does the source give for COc1cc([C@@H]2c3cc4c(cc3[C@@H](O[C@@H]3O[C@@H]5CO[C@@H](C)O[C@H]5[C@H](O)[C@H]3O)[C@H]3COC(=O)[C@H]23)OCO4)cc(OC)c1O [ETOPOSIDE] here?
Its IC50 is 8 µM.

With COc1cc(-c2oc3ccccc3c(=O)c2OC)ccc1O as the compound, how does the IC50 [1] read?
The IC50 was 79 µM.

Which IC50 [1] does the source give for COc1cc(-c2oc3ccccc3c(=O)c2O)ccc1O here?
The IC50 was 22 µM.

For COc1ccc(-c2oc3ccccc3c(=O)c2OC)cc1O, which Activity [2] is on record?
The Activity was 15.9%.

What about the Activity [3] of the same compound?
Its Activity is 9.2%.

What about the Activity [4] of the same compound?
The Activity was 21.9%.

What about the Activity [5] of the same compound?
Its Activity is 24.4%.

What about the Activity [6] of the same compound?
The Activity was 14.4%.

What about the Activity [7] of the same compound?
Its Activity is 30.7%.

What about the Activity [8] of the same compound?
Its Activity is 21.4%.

And the Activity [9]?
The Activity was 23.7%.

And the Activity [10]?
Its Activity is 26.8%.

And the Activity [11]?
Its Activity is 37.9%.

And the Activity [12]?
Its Activity is 52.2%.

And the Activity [13]?
The Activity was 20.2%.

What about the Activity [14] of the same compound?
Its Activity is “Active”.

What about the Activity [15] of the same compound?
Its Activity is “Active”.

What about the Activity [16] of the same compound?
The Activity was “Active”.

And the Activity [17]?
Its Activity is “Active”.

And the Activity [18]?
Its Activity is “Active”.

What about the Activity [19] of the same compound?
The Activity was “Active”.

What about the Activity [20] of the same compound?
The Activity was “Active”.

What about the Activity [21] of the same compound?
The Activity was “Active”.

What about the Activity [22] of the same compound?
Its Activity is “Active”.

What about the Activity [23] of the same compound?
Its Activity is “Dose-dependent effect”.

And the inhibition [24]?
The inhibition was “Dose-dependent effect”.

And the Activity [25]?
The Activity was “Active”.

And the IC50 [1]?
The IC50 was 6.9 µM.

How did the IC50 [1] turn out when COc1ccc2c(=O)c(O)c(-c3ccc(OC)c(O)c3)oc2c1 was run?
The IC50 was 15.5 µM.

For COc1ccc(-c2oc3ccccc3c(=O)c2O)cc1O, which IC50 [1] is on record?
The IC50 was 32.6 µM.

How did the IC50 [1] turn out when COc1ccc2c(=O)c(O)c(-c3ccc(O)c(OC)c3)oc2c1 was run?
The IC50 was 37 µM.

For COc1c(-c2ccc(O)cc2)oc2ccccc2c1=O, which IC50 [1] is on record?
Its IC50 is 91 µM.

With COc1c(-c2ccccc2O)oc2ccccc2c1=O as the compound, how does the IC50 [1] read?
Its IC50 is greater than 100 µM.

Which IC50 [1] does the source give for COc1ccc2c(=O)c(O)c(-c3ccc(O)cc3)oc2c1 here?
The IC50 was greater than 100 µM.

With COc1ccc2c(=O)c(OC)c(-c3ccc(O)c(OC)c3)oc2c1 as the compound, how does the IC50 [1] read?
Its IC50 is 52 µM.
